Laboratory results: ChEMBL document CHEMBL4602735, “Discovery of (1H-Pyrazolo[3,4-c]pyridin-5-yl)sulfonamide Analogues as Hepatitis B Virus Capsid Assembly Modulators by Conformation Constraint” (J Med Chem, 2020)
Calls of active or inactive are those of the source. No cut-off for these calls is given here.

How the values were obtained:
[1] = Cmax in C57BL/6 mouse blood at 100 mg/kg, po measured from 5 mins to 24 hrs by HPLC analysis; format: ADME, organism-based; parameters: dose 100 mg/kg, route oral
Method in brief: (§1)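 Male C57BL/6 mice, n=3. Dosing 20 mg/kg i.v. or 100 mg/kg p.o. of parent; prodrug p.o. at 100 or 200 mg/kg. The parent compound was measured in blood/plasma and in liver from 5 min onward. Readouts were Cmax, Tmax, t1/2, CL, AUC and oral bioavailability.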

[2] = Solubility in pH 7.4 phosphate buffer at 1 mg at 25 degC by HPLC analysis; format: physicochemical
Method in brief: (§2)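 Solubility determined in water or 0.067 M phosphate buffer at pH 5.8, 6.8 and 7.4. Values are reported in mg/mL; ND means below the detection limit.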

[3] = Half life in mouse plasma by HPLC analysis; settings: in vitro
[4] = Tmax in C57BL/6 mouse liver at 100 mg/kg, po measured from 5 mins to 24 hrs by HPLC analysis; format: ADME, organism-based
Method in brief: (§3)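 Male C57BL/6 mice, single oral dose of prodrug at 100 or 200 mg/kg; blood and liver levels of the parent compound measured over time; N=3; Tmax taken from the concentration–time profiles.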

[5] = Drug level in C57BL/6 mouse liver at 100 mg/kg, po measured after 5 mins by HPLC analysis; format: ADME, organism-based; settings: in vivo
[6] = Solubility in water at 1 mg at 25 degC by HPLC analysis; format: physicochemical; method in brief: as §2
[7] = Tmax in C57BL/6 mouse blood at 200 mg/kg, po measured from 5 mins to 24 hrs by HPLC analysis; format: ADME, organism-based; method in brief: as §3
[8] = Oral bioavailability in C57BL/6 mouse liver at 100 mg/kg measured from 5 mins to 24 hrs by HPLC analysis; format: ADME, organism-based; method in brief: as §1
[9] = AUC in C57BL/6 mouse liver at 100 mg/kg, po measured from 5 mins to 24 hrs by HPLC analysis; format: ADME, organism-based; parameters: time 0.083-24 hr, dose 100 mg/kg, route oral; settings: in vivo; method in brief: as §1
[10] = Oral bioavailability in C57BL/6 mouse liver at 200 mg/kg measured from 5 mins to 24 hrs by HPLC analysis; format: ADME, organism-based; method in brief: as §1
[11] = Tmax in C57BL/6 mouse liver at 200 mg/kg, po measured from 5 mins to 24 hrs by HPLC analysis; format: ADME, organism-based; method in brief: as §3
[12] = Solubility in pH 5.8 phosphate buffer at 1 mg at 25 degC by HPLC analysis; format: physicochemical; method in brief: as §2
[13] = AUC in C57BL/6 mouse liver at 200 mg/kg, po measured from 5 mins to 24 hrs by HPLC analysis; format: ADME, organism-based; parameters: time upper 24 hr, dose 200 mg/kg, time lower 0.083 hr, route oral; settings: in vivo; method in brief: as §1
[14] = Cmax in C57BL/6 mouse liver at 100 mg/kg, po measured from 5 mins to 24 hrs by HPLC analysis; format: ADME, organism-based; parameters: dose 100 mg/kg, route oral; settings: in vivo; method in brief: as §1
[15] = AUC in C57BL/6 mouse plasma at 200 mg/kg, po measured from 5 mins to 24 hrs by HPLC analysis; format: ADME, organism-based; parameters: time 0.083-24 hr, dose 200 mg/kg, route oral; method in brief: as §1
[16] = Solubility in pH 6.8 phosphate buffer at 1 mg at 25 degC by HPLC analysis; format: physicochemical; method in brief: as §2
[17] = Tmax in C57BL/6 mouse blood at 100 mg/kg, po measured from 5 mins to 24 hrs by HPLC analysis; format: ADME, organism-based; method in brief: as §3
[18] = Cmax in C57BL/6 mouse liver at 200 mg/kg, po measured from 5 mins to 24 hrs by HPLC analysis; format: ADME, organism-based; parameters: dose 200 mg/kg, route oral; settings: in vivo; method in brief: as §1
[19] = AUC in C57BL/6 mouse plasma at 100 mg/kg, po measured from 5 mins to 24 hrs by HPLC analysis; format: ADME, organism-based; parameters: time upper 24 hr, dose 100 mg/kg, time lower 0.083 hr, route oral; method in brief: as §1
[20] = Cmax in C57BL/6 mouse blood at 200 mg/kg, po measured from 5 mins to 24 hrs by HPLC analysis; format: ADME, organism-based; parameters: dose 200 mg/kg, route oral; method in brief: as §1
[21] = tested on: Hepatitis B virus; assay: Antiviral activity against HBV genotype D in hydrodynamic injection-based C57BL/6 mouse model of HBV infection assessed as inhibition of serum HBV DNA level at 50 mg/kg, po dosed twice daily for 7 days by real-time PCR analysis; format: functional, organism-based
[22] = Selectivity index, ratio of CC50 for cytotoxicity in human HepAD38 cells assessed as induction of cell killing to EC50 for antiviral activity against HBV infected in human HepAD38 cells assessed as reduction in viral DNA levels incubated for 6 days by PCR analysis; format: toxicity, cell-based; settings: read-out: Ratio CC50/EC50
[23] = tested on: Hepatitis B virus; assay: Antiviral activity against HBV genotype D in hydrodynamic injection-based C57BL/6 mouse model of HBV infection assessed as inhibition of liver HBV DNA level at 100 mg/kg, po dosed twice daily for 7 days by real-time PCR analysis; format: functional, organism-based
[24] = tested on: Hepatitis B virus; assay: Antiviral activity against HBV infected in human HepG2.2.15 cells assessed as inhibition of intracellular viral RNA accumulation at 2 uM for 4 days by qPCR or qRT-PCR relative to control; format: functional, organism-based; settings: HepG2 2.2.15
Method in brief: (§4)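 HepAD38 or HepG2.2.15 cells were treated at 2 µM for 4 days, with medium replaced every 2 days. Intracellular and extracellular DNA and RNA were quantified by qPCR or qRT-PCR, and HBeAg and HBsAg by ELISA. Results were compared with DMSO vehicle as mean ± SD, using a two-tailed t-test.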

[25] = tested on: Hepatitis B virus; assay: Antiviral activity against HBV infected in human HepAD38 cells assessed as reduction in viral DNA levels incubated for 6 days by PCR analysis; format: functional, organism-based; settings: HePAD38, 144 h
[26] = Intrinsic clearance in mouse liver microsomes; format: ADME, Microsome; settings: read-out: CLH
[27] = tested on: Hepatitis B virus; assay: Antiviral activity against HBV genotype D in hydrodynamic injection-based C57BL/6 mouse model of HBV infection assessed as inhibition of serum HBV DNA level at 100 mg/kg, po dosed twice daily for 7 days by real-time PCR analysis; format: functional, organism-based
[28] = AUC in C57BL/6 mouse plasma at 20 mg/kg, iv measured from 5 mins to 24 hrs by HPLC analysis; format: ADME, organism-based; parameters: dose 20 mg/kg, time upper 24 hr, time lower 0.083 hr, route intravenous; method in brief: as §1
[29] = tested on: Hepatitis B virus; assay: Antiviral activity against HBV genotype D in hydrodynamic injection-based C57BL/6 mouse model of HBV infection assessed as inhibition of liver HBV DNA level at 50 mg/kg, po dosed twice daily for 7 days by real-time PCR analysis; format: functional, organism-based
[30] = tested on: Hepatitis B virus; assay: Antiviral activity against HBV infected in human HepG2.A64 cells containing reverse transcriptase L180M/T184L/M204V mutant assessed as reduction in viral replication incubated for 6 days by PCR analysis; format: functional, organism-based; settings: HepG2.A64, 144 h
Method in brief: (§5)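 Wild-type HBV replication measured in HepAD38 and HepG2.2.15 cells, lamivudine/entecavir-resistant HBV in HepG2.A64 cells (rtL180M+rtT184L+rtM204V) and multidrug-resistant HBV in HepG2.1403F cells (rtL180M+rtM204V+rtS202G+rtN236T). Read-out is reduction of HBV DNA. EC50 is reported as mean ± SD.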

[31] = tested on: Hepatitis B virus; assay: Antiviral activity against HBV genotype D in hydrodynamic injection-based C57BL/6 mouse model of HBV infection assessed as inhibition of HBV replication at 50 mg/kg, po dosed once daily for 7 days by real-time PCR analysis; format: functional, organism-based
[32] = Half life in C57BL/6 mouse at 20 mg/kg, iv measured from 5 mins to 24 hrs by HPLC analysis; format: ADME, organism-based; settings: in vivo; method in brief: as §1
[33] = tested on: Hepatitis B virus; assay: Antiviral activity against HBV infected in human HepAD38 cells assessed as inhibition of intracellular viral RNA accumulation at 2 uM for 4 days by qPCR or qRT-PCR relative to control; format: functional, organism-based; method in brief: as §4
[34] = AUC in C57BL/6 mouse liver at 20 mg/kg, iv measured from 5 mins to 24 hrs by HPLC analysis; format: ADME, organism-based; parameters: time lower 0.083 hr, dose 20 mg/kg, time upper 24 hr, route intravenous; settings: in vivo; method in brief: as §1
[35] = tested on: Hepatitis B virus; assay: Antiviral activity against HBV infected in human HepAD38 cells assessed as inhibition of intracellular viral DNA accumulation at 2 uM for 4 days by qPCR or qRT-PCR relative to control; format: functional, organism-based; method in brief: as §4
[36] = tested on: Hepatitis B virus; assay: Inhibition of HBsAg secretion in HBV infected human HepG2.2.15 cells at 2 uM for 4 days by ELISA; format: functional, organism-based; settings: HepG2 2.2.15; method in brief: as §4
[37] = Cytotoxicity in human HepAD38 cells assessed as induction of cell killing; format: cell-based
[38] = tested on: Hepatitis B virus; assay: Antiviral activity against HBV infected in human HepG2.2.15 cells assessed as inhibition of intracellular viral DNA accumulation at 2 uM for 4 days by qPCR or qRT-PCR relative to control; format: functional, organism-based; settings: HepG2 2.2.15; method in brief: as §4
[39] = Cytotoxicity in human HepG2 cells assessed as induction of cell killing; format: cell-based
[40] = tested on: Hepatitis B virus; assay: Inhibition of HBsAg secretion in HBV infected human HepAD38 cells at 2 uM for 4 days by ELISA; format: functional, organism-based; method in brief: as §4
[41] = Clearance in C57BL/6 mouse at 20 mg/kg, iv measured from 5 mins to 24 hrs by HPLC analysis; format: ADME, organism-based; settings: in vivo; method in brief: as §1
[42] = tested on: Hepatitis B virus; assay: Antiviral activity against HBV infected in human HepG2.2.15 cells assessed as reduction in viral DNA levels incubated for 6 days by PCR analysis; format: functional, organism-based; settings: HepG2 2.2.15, 144 h
[43] = tested on: Hepatitis B virus; assay: Antiviral activity against multidrug-resistant HBV infected in human HepG2.1403F cells assessed as reduction in viral replication incubated for 6 days by PCR analysis; format: functional, organism-based; settings: 144 h; method in brief: as §5

Structure (SMILES): Cc1cc(Nc2nn(C3CC3)c3cnc(S(=O)(=O)N4CCC(OC(=O)CN(C)C)CC4)cc23)ccc1F.O=C(O)CC(O)(CC(=O)O)C(=O)O
- Cmax [1]: 3730 nM
- solubility [2]: 31 µg/mL
- half-life [3]: 47 min
- Tmax [4]: 2 h
- Drug uptake [5]: > 10 nmol/g
- solubility [6]: 8130 µg/mL
- Tmax [7]: 1 h
- bioavailability [8]: 87.6%
- AUC [9]: 306 nmol·h/g
- bioavailability [10]: 132%
- Tmax [11]: 4 h
- solubility [12]: 7600 µg/mL
- AUC [13]: 482 nmol·h/g
- Cmax [14]: 40 nmol/g
- AUC [15]: 21100 ng·h/mL
- solubility ([16]; phosphate buffer, read-out: solubility): 6650 µg/mL
- Tmax [17]: 60 min
- Cmax [18]: 59 nmol/g
- AUC [19]: 7010 ng·h/mL
- Cmax [20]: 8.84 µM

Structure (SMILES): Cc1cc(Nc2nn(C3CC3)c3cnc(S(=O)(=O)N4CCC(O)CC4)cc23)ccc1F
- Cmax [1]: 1190 nM
- Activity [21]: inactive
- selectivity ratio at 144 h [22]: > 2940
- Activity [23]: inactive
- inhibition [24]: Active
- EC50 [25]: 34 nM
- microsomal CLint [26]: 10.3 µL/min/mg
- Activity [27]: inactive
- Tmax [4]: 0.5 h
- Drug uptake [5]: > 10 nmol/g
- AUC [28]: 2600 ng·h/mL
- Activity [29]: inactive
- EC50 [30]: 0.25 nM
- bioavailability [8]: 12%
- AUC [9]: 142 nmol·h/g
- Activity [31]: inactive
- half-life [32]: 37.8 min
- inhibition [33]: Active
- AUC [34]: 62 nmol·h/g
- inhibition [35]: Active
- inhibition [36]: inactive
- Cmax [14]: 32 nmol/g
- CC50 [37]: > 100 µM
- inhibition [38]: Active
- solubility ([16]; BLD = below limit of detection): Bld
- CC50 [39]: > 100 µM
- Tmax [17]: 30 min
- AUC [19]: 1580 ng·h/mL
- inhibition [40]: inactive
- clearance [41]: 2.33 mL/min
- EC50 [42]: 3.5 nM
- EC50 [43]: 0.33 nM
